In ChEMBL document CHEMBL1122253, “Optically active catecholimidazolines: a study of steric interactions at alpha-adrenoreceptors” (1983):

Organism: Rattus norvegicus
Assay: Negative Log of ED50 used to stimulate alpha adrenergic activity in rat aorta

In order of falling pED50:
1. Cl.Oc1ccc([C@@H](O)C2=NCCN2)cc1O  8.59
2. Cl.Oc1ccc(CC2=NCCN2)cc1O  8.59
3. Cl.Oc1ccc([C@H](O)C2=NCCN2)cc1O  7.67
4. C[C@H]1CN=C(Cc2ccc(O)c(O)c2)N1.Cl  6.32
5. C[C@@H]1CN=C(Cc2ccc(O)c(O)c2)N1.Cl  6.29
6. CN1CC[N+](C)=C1Cc1ccc(O)c(O)c1.Cl.F[B-](F)(F)F  5.54
7. Cl.Oc1ccc(CC2=NC[C@@H](Cc3ccccc3)N2)cc1O  4.44
8. Cl.Oc1ccc(CC2=NC[C@H](Cc3ccccc3)N2)cc1O  4.33

Organism: Rattus norvegicus
Assay: Relative value for maximum contraction (10e-5 = 1.0, phenylephrine) of rat aorta.
Assay type: functional
Procedure, shortened: (§1)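 Thoracic aorta: the 2-cm segment distal to the first intercostal artery, cut into strips at 75–80° to the lumen. Strips kept in PSS gassed with 95% O2/5% CO2 […], under 2-g tension with isometric force recording. After 1 h equilibration, one half-maximal phenylephrine challenge, then 1 h re-equilibration. Cumulative concentration-effect curves used about threefold steps, with washout and at least 1 h between curves.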

In order of rising IA:
1. C[C@@H]1CN=C(Cc2ccc(O)c(O)c2)N1.Cl  0.74
2. CN1CC[N+](C)=C1Cc1ccc(O)c(O)c1.Cl.F[B-](F)(F)F  0.81
3. CN1CCN=C1Cc1ccc(O)c(O)c1.Cl  0.85
4. Cl.Oc1ccc(CC2=NC[C@@H](Cc3ccccc3)N2)cc1O  0.91
5. Cl.Oc1ccc([C@@H](O)C2=NCCN2)cc1O  1
6. Cl.Oc1ccc(CC2=NCCN2)cc1O  1
7. Cl.Oc1ccc([C@H](O)C2=NCCN2)cc1O  1
8. C[C@H]1CN=C(Cc2ccc(O)c(O)c2)N1.Cl  1
9. Cl.Oc1ccc(CC2=NC[C@H](Cc3ccccc3)N2)cc1O  1

Organism: Rattus norvegicus
Assay: Negative Log of ED50 used to inhibit alpha adrenergic activity in rat aorta
Assay type: functional
Procedure, shortened: as §1

`CN1CCN=C1Cc1ccc(O)c(O)c1.Cl` showed a pED50 of 5.84.
